Experiment: Inhibition of ACE
Summary of the method: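 Enzyme source: rabbit lung acetone powder, extracted by soaking in 100 mM borate buffer, then ultracentrifuged. Extract preincubated 5 min with a range of inhibitor concentrations. Reaction started with a 1 mM solution of chromogenic substrate FAPGG. Initial hydrolysis rate followed continuously as absorbance change at 340 nm over time. IC50 from triplicate measurements fitted to a sigmoidal dose-response curve. Captopril run in parallel as benchmark.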

IC50 [µM] | SMILES
0.0144 | CC[C@@H](C)[C@H](NC(C)=O)C(=O)N[C@@H](Cc1ccc(O)cc1)C(=O)N[C@@H](Cc1ccc(O)cc1)P(=O)(O)O
2000 | CC[C@@H](C)[C@H](NC(C)=O)C(=O)N[C@@H](Cc1ccc(O)cc1)C(=O)N[C@H](Cc1ccc(O)cc1)C(=O)O
21 | CC[C@@H](C)[C@H](NC(C)=O)C(=O)N[C@@H](Cc1ccc(O)cc1)C(=O)N[C@@H](Cc1ccc(O)cc1)C(=O)O
0.139 | CC[C@@H](C)[C@H](NC(C)=O)C(=O)N[C@@H](Cc1ccc(O)cc1)C(=O)N[C@H](Cc1ccc(O)cc1)P(=O)(O)O

Further lines, the molecule ahead of its results:

SMILES | IC50 [µM]
C[C@H](CS)C(=O)N1CCC[C@H]1C(=O)O [CAPTOPRIL] | 0.0077
CC[C@@H](C)[C@H](N)C(=O)N[C@@H](Cc1ccc(O)cc1)C(=O)N[C@@H](Cc1ccc(O)cc1)P(=O)(O)O | 0.234
CC[C@@H](C)[C@H](N)C(=O)N[C@@H](Cc1ccc(O)cc1)C(=O)N[C@H](Cc1ccc(O)cc1)P(=O)(O)O | 54.6
CC[C@@H](C)[C@H](N)C(=O)N[C@@H](Cc1ccc(O)cc1)C(=O)N[C@H](Cc1ccc(O)cc1)C(=O)O | > 1000
CCOP(=O)(OCC)[C@H](Cc1ccc(O)cc1)NC(=O)[C@H](Cc1ccc(O)cc1)NC(=O)[C@@H](NC(C)=O)[C@H](C)CC | 383
CC[C@@H](C)[C@H](N)C(=O)N[C@@H](Cc1ccc(O)cc1)C(=O)N[C@@H](Cc1ccc(O)cc1)C(=O)O | 236

Reference: ChEMBL document CHEMBL1142429, “Identification of ACE pharmacophore in the phosphonopeptide metabolite K-26” (Bioorg Med Chem Lett, 2008)
